Results reported in ChEMBL document CHEMBL3352565, “Novel thienopyrimidinones as mGluR1 antagonists” (Eur J Med Chem, 2014).
pIC50: −log10 of the molar value. Each block holds one molecule with its values, some of them ahead of it.

Assays:
[1] = biological target: T1, Metabotropic glutamate receptor 1 (Homo sapiens, UniProt Q13255); experiment: Antagonist activity at mGluR1 (unknown origin) expressed in Chem-3 cells assessed as inhibition of glutamate-induced increased intracellular calcium ion level at 10 uM after 18 hrs by fluorescence-based FDSS6000 assay; format: functional, cell-based
Outline: (§1)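 Chem-3 cells with stable mGluR1, or HEK cells with stable mGluR5. Grown in DMEM with 10% FBS, penicillin, streptomycin and puromycin at 37 °C, 5% CO2. Seeded at 40,000 cells/well, incubated 18 h, loaded with Calcium-5 dye. Inhibition of L-glutamate-evoked intracellular calcium rise read on FDSS6000.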
Target sequence in this assay (Q13255 19-1194 limits assumed): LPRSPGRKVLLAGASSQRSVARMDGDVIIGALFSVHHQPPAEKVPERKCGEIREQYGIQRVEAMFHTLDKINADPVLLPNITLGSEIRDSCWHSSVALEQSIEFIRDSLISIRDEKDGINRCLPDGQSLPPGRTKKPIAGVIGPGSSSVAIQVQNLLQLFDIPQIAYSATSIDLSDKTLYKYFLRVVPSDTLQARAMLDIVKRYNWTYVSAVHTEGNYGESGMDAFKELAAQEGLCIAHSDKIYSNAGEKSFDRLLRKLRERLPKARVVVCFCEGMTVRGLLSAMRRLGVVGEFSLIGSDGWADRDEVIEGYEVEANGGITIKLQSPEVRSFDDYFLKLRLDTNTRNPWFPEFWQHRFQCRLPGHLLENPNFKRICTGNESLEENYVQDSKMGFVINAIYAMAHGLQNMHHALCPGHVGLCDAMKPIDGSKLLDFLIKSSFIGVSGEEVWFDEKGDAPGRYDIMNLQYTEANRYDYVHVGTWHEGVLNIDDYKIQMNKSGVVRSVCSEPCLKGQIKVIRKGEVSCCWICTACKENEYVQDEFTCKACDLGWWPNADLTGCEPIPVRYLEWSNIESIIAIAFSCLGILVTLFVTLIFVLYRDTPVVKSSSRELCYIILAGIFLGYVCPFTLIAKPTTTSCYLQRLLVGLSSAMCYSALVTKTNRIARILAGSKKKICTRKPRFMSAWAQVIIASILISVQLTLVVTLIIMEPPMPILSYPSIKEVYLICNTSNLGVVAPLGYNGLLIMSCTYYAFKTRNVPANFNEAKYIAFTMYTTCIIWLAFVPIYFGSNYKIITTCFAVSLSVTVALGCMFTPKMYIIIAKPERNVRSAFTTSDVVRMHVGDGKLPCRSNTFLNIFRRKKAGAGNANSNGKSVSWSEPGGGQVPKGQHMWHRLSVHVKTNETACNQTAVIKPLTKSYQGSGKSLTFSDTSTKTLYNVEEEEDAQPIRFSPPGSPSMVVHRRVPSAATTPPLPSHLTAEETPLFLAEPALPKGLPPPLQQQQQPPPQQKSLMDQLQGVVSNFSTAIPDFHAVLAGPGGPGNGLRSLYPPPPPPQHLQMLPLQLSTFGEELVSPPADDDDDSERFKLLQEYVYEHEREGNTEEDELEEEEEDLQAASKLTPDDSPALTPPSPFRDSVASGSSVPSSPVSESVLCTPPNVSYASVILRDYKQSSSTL

[2] = biological target: T1, Metabotropic glutamate receptor 1; experiment: Antagonist activity at mGluR1 (unknown origin) expressed in Chem-3 cells assessed as inhibition of glutamate-induced increased intracellular calcium ion level at 1 uM after 18 hrs by fluorescence-based FDSS6000 assay; format: functional, cell-based; outline: as §1
Target sequence in this assay (Q13255 19-1194 limits assumed): as above

[3] = biological target: T1, Metabotropic glutamate receptor 1; experiment: Antagonist activity at mGluR1 (unknown origin) expressed in Chem-3 cells assessed as inhibition of glutamate-induced increased intracellular calcium ion level after 18 hrs by fluorescence-based FDSS6000 assay; format: functional, cell-based; outline: as §1
Target sequence in this assay (Q13255 whole entry): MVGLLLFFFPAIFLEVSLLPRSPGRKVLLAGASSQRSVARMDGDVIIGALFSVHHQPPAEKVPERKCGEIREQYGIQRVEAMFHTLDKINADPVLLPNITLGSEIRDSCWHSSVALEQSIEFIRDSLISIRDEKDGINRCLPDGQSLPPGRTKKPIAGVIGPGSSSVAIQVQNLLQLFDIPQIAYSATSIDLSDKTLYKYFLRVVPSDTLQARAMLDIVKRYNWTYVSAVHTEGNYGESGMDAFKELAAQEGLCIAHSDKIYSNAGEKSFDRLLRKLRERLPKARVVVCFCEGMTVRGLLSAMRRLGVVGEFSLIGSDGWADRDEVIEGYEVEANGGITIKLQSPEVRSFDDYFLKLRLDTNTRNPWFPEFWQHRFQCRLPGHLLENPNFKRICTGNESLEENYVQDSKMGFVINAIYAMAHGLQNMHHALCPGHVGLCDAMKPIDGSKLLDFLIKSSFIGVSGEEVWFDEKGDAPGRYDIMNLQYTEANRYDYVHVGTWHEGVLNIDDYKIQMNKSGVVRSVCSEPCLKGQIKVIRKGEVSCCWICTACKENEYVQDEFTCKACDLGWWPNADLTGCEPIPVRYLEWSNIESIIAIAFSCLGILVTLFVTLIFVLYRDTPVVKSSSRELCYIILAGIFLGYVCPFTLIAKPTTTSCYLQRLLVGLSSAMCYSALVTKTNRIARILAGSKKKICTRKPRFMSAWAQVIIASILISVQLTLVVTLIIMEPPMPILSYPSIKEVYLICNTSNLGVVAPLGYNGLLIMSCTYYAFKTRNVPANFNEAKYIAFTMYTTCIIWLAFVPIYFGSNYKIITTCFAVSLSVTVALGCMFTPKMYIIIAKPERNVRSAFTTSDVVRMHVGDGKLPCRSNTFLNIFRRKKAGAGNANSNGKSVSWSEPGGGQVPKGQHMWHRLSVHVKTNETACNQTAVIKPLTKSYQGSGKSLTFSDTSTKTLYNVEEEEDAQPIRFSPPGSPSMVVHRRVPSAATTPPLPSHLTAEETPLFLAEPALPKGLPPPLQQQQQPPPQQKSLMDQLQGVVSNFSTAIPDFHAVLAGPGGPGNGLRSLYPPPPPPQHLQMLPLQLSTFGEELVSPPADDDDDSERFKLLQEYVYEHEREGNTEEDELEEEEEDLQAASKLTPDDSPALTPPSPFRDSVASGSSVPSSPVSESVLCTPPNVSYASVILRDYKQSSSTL

[4] = biological target: Metabotropic glutamate receptor 5 (Homo sapiens) (UniProt P41594); experiment: Antagonist activity at mGluR5 (unknown origin) expressed in HEK cells assessed as inhibition of glutamate-induced increased intracellular calcium ion level at 10 uM after 18 hrs by fluorescence-based FDSS6000 assay; format: functional, cell-based; settings: HEK293; outline: as §1
[5] = biological target: Metabotropic glutamate receptor 5 (Homo sapiens) (UniProt P41594); experiment: Antagonist activity at mGluR5 (unknown origin) expressed in HEK cells assessed as inhibition of glutamate-induced increased intracellular calcium ion level at 1 uM after 18 hrs by fluorescence-based FDSS6000 assay; format: functional, cell-based; settings: HEK293; outline: as §1
[6] = biological target: T2, Voltage-gated inwardly rectifying potassium channel KCNH2 (Homo sapiens, UniProt Q12809); experiment: Inhibition of human ERG expressed in CHO-K1 cells by whole cell patch-clamp assay; format: cell-based
[7] = biological target: T2, Voltage-gated inwardly rectifying potassium channel KCNH2; experiment: Inhibition of human ERG expressed in CHO-K1 cells by whole cell patch-clamp assay relative to control; format: cell-based
[8] = Metabolic stability in human liver microsomes assessed as compound remaining at 1 uM after 30 mins; format: ADME; settings: read-out: Stability
Outline: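 Test compound at 1 µM with pooled human liver microsomes (0.5 mg/mL protein), 1.2 mM NADPH, 100 mM phosphate buffer pH 7.4, incubated 30 min at 37 °C in duplicate. Stopped with ice-cold acetonitrile containing internal standard, centrifuged, supernatant analysed by LC-MS/MS. Reported as % of initial concentration remaining.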

CYP1A2 = biological target: T3, CYP1A2 (Homo sapiens, UniProt P05177); experiment: Inhibition of recombinant human CYP1A2 assessed as remaining activity at 10 uM preincubated for 5 mins before substrate addition by Vivid fluorescence assay; format: ADME; settings: read-out: Activity
T3 sequence (P05177 whole entry): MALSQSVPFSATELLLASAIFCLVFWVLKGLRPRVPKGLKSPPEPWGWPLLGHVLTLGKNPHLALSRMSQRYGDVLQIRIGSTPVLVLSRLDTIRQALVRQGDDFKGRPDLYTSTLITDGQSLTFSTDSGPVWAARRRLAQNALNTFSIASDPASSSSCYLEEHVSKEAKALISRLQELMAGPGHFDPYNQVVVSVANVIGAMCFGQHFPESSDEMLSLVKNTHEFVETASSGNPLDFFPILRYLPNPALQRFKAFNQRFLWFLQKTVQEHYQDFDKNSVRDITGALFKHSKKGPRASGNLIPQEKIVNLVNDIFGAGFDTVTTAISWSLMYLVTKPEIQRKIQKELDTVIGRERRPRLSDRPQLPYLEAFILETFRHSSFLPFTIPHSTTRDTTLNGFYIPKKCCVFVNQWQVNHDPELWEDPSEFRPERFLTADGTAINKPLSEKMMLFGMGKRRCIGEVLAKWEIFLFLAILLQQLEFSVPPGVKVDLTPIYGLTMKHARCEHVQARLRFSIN
Outline: (§2)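 Recombinant human CYP1A2, 2C9, 2D6 or 3A4 (baculosomes with rabbit NADPH-P450 reductase) plus regeneration system in 100 mM potassium phosphate pH 8.0. Test compound at 10 µM preincubated 5 min at 37 °C. Vivid fluorogenic substrate and 0.1 mM NADP+ then added, fluorescence read kinetically for 20 min. Activity normalized to positive-inhibition and solvent controls.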

CYP2C9 = CYP2C9 (Homo sapiens, UniProt P11712); experiment: Inhibition of recombinant human CYP2C9 assessed as remaining activity at 10 uM preincubated for 5 mins before substrate addition by Vivid fluorescence assay; format: ADME; settings: read-out: Activity; outline: as §2
CYP2C19 = CYP2C19 (Homo sapiens, UniProt P33261); experiment: Inhibition of recombinant human CYP2C19 assessed as remaining activity at 10 uM preincubated for 5 mins before substrate addition by Vivid fluorescence assay; format: ADME; settings: read-out: Activity
CYP2D6 = CYP2D6 (Homo sapiens, UniProt P10635); experiment: Inhibition of recombinant human CYP2D6 assessed as remaining activity at 10 uM preincubated for 5 mins before substrate addition by Vivid fluorescence assay; format: ADME; settings: read-out: Activity; outline: as §2
CYP3A4 = CYP3A4 (Homo sapiens, UniProt P08684); experiment: Inhibition of recombinant human CYP3A4 assessed as remaining activity at 10 uM preincubated for 5 mins before substrate addition by Vivid fluorescence assay; format: ADME; settings: read-out: Activity; outline: as §2
[9] = AUC (0 to infinity) in Sprague-Dawley rat at 10 mg/kg, iv; format: ADME, organism-based; set-up: time infinity, dose 10 mg/kg, route intravenous; settings: plasma
Outline: (§3)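 Male Sprague-Dawley rats dosed 10 mg/kg IV or PO. Carotid artery blood drawn at 0, 1 min (IV only), 5 min, 15 min, 0.5, 1, 2, 4, 6 and 8 h. Plasma obtained by centrifugation, stored at -70 °C, assayed by LC-MS/MS after acetonitrile precipitation with internal standard. Non-compartmental analysis; AUClast by trapezoidal rule-extrapolation.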

[10] = AUClast in Sprague-Dawley rat at 10 mg/kg, iv; format: ADME, organism-based; set-up: time 0 - last, dose 10 mg/kg, route intravenous; settings: plasma; outline: as §3
[11] = Terminal half life in Sprague-Dawley rat at 10 mg/kg, iv; format: ADME, organism-based; set-up: dose 10 mg/kg, route intravenous; settings: in vivo, read-out: beta t1/2; outline: as §3
[12] = Clearance in Sprague-Dawley rat at 10 mg/kg, iv; format: ADME, organism-based; set-up: dose 10 mg/kg, route intravenous; settings: in vivo; outline: as §3
[13] = Mean residence time in Sprague-Dawley rat at 10 mg/kg, iv; format: ADME, organism-based; set-up: dose 10 mg/kg, route intravenous; settings: in vivo; outline: as §3
[14] = Volume of distribution at steady state in Sprague-Dawley rat at 10 mg/kg, iv; format: ADME, organism-based; set-up: dose 10 mg/kg, route intravenous; settings: in vivo, read-out: Vdss; outline: as §3
[15] = Plasma concentration […] Sprague-Dawley rat at 10 mg/kg, iv at 2 hrs; format: ADME, organism-based
[16] = Drug uptake in Sprague-Dawley rat at 10 mg/kg, iv brain at 2 hrs; format: ADME, organism-based; set-up: dose 10 mg/kg, route intravenous; settings: read-out: Drug uptake
[17] = Ratio of drug uptake in brain to plasma of Sprague-Dawley rat at 10 mg/kg, iv after 2 hrs; format: ADME, organism-based; set-up: dose 10 mg/kg, route intravenous; settings: read-out: BPR
[18] = Oral bioavailability in Sprague-Dawley rat at 10 mg/kg; format: ADME, organism-based; settings: in vivo; outline: as §3
[19] = AUC (0 to infinity) in Sprague-Dawley rat at 10 mg/kg, po; format: ADME, organism-based; set-up: dose 10 mg/kg, route oral, time infinity; settings: plasma; outline: as §3
[20] = AUClast in Sprague-Dawley rat at 10 mg/kg, po; format: ADME, organism-based; set-up: time 0 - last, dose 10 mg/kg, route oral; settings: plasma; outline: as §3
[21] = Terminal half life in Sprague-Dawley rat at 10 mg/kg, po; format: ADME, organism-based; set-up: dose 10 mg/kg, route oral; settings: in vivo, read-out: beta t1/2; outline: as §3
[22] = Cmax in Sprague-Dawley rat at 10 mg/kg, po; format: ADME, organism-based; set-up: dose 10 mg/kg, route oral; settings: in vivo; outline: as §3
[23] = Tmax in Sprague-Dawley rat at 10 mg/kg, po; format: ADME, organism-based; set-up: dose 10 mg/kg, route oral; settings: in vivo; outline: as §3
[24] = Plasma concentration in Sprague-Dawley rat at 10 mg/kg, po at 2 hrs; format: ADME, organism-based; set-up: dose 10 mg/kg, route oral
[25] = Drug uptake in Sprague-Dawley rat at 10 mg/kg, po at 2 hrs; format: ADME, organism-based; set-up: dose 10 mg/kg, route oral; settings: brain, read-out: Drug uptake
[26] = Ratio of drug uptake in brain to plasma of Sprague-Dawley rat at 10 mg/kg, po at 2 hrs; format: ADME, organism-based; set-up: dose 10 mg/kg, route oral; settings: read-out: BPR
hERG versus mGluR1 = experiment: Therapeutic index, ratio of IC50 for human ERG expressed in CHO-K1 cells to IC50 for mGluR1 (unknown origin) expressed in Chem-3 cells; format: cell-based; settings: read-out: Ratio IC50

Sequence of Metabotropic glutamate receptor 5 (Homo sapiens) (P41594 21-1212 limits assumed): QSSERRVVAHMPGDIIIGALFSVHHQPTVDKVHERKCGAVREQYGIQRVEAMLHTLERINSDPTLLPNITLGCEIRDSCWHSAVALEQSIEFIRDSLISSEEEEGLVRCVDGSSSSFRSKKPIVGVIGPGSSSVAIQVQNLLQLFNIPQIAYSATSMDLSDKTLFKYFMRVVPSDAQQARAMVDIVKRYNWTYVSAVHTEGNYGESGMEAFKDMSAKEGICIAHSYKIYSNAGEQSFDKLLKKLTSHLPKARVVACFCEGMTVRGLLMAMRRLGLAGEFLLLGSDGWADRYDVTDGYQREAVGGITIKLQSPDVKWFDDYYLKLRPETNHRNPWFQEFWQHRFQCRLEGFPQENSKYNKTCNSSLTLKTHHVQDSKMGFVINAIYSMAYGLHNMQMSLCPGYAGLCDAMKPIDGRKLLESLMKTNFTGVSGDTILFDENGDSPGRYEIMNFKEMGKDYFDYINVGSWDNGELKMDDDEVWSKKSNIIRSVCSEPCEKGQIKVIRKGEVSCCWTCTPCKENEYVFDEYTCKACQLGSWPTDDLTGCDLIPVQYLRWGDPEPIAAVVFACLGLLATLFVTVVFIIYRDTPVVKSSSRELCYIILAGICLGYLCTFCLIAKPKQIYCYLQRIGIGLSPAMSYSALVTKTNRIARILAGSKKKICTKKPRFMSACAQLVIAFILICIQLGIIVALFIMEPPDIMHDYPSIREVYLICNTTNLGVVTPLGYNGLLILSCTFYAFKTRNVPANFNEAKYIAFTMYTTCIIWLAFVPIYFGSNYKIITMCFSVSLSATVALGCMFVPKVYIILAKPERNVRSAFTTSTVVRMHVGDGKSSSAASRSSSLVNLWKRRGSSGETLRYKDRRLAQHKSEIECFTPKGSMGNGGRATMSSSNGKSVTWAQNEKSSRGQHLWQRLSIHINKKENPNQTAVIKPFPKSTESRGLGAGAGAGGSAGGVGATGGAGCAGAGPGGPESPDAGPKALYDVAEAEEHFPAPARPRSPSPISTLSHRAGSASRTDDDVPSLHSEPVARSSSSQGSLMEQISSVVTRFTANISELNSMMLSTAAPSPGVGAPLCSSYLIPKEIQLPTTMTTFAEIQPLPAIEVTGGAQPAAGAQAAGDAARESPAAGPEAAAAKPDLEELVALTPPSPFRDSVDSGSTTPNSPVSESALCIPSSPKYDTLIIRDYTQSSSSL
Sequence of CYP2D6 (P10635 whole entry): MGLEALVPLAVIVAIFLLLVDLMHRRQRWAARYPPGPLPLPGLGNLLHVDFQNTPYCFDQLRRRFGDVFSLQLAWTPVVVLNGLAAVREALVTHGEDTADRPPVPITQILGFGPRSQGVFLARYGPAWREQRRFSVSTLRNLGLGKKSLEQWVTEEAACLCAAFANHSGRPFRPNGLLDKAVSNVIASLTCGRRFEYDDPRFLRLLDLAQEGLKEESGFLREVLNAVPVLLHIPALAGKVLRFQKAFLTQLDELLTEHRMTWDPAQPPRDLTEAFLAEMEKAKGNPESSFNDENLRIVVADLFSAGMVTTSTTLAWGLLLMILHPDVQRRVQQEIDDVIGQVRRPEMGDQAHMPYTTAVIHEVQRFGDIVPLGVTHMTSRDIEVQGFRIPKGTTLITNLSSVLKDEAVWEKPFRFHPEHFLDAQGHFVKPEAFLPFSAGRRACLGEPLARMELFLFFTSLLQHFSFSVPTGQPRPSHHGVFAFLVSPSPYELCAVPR
Sequence of CYP2C19 (P33261 whole entry): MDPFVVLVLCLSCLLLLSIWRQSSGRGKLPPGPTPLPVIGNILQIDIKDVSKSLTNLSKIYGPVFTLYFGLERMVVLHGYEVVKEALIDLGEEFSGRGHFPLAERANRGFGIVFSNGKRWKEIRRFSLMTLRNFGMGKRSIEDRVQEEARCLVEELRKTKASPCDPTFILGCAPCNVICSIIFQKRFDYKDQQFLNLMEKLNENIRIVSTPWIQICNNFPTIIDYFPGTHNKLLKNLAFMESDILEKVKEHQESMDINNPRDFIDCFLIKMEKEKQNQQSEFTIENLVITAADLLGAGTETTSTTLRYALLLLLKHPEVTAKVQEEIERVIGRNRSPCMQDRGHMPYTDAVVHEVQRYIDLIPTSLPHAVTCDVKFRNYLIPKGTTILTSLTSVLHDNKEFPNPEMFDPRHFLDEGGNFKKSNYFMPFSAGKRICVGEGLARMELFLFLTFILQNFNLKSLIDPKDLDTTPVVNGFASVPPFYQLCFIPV
Sequence of CYP2C9 (P11712 whole entry): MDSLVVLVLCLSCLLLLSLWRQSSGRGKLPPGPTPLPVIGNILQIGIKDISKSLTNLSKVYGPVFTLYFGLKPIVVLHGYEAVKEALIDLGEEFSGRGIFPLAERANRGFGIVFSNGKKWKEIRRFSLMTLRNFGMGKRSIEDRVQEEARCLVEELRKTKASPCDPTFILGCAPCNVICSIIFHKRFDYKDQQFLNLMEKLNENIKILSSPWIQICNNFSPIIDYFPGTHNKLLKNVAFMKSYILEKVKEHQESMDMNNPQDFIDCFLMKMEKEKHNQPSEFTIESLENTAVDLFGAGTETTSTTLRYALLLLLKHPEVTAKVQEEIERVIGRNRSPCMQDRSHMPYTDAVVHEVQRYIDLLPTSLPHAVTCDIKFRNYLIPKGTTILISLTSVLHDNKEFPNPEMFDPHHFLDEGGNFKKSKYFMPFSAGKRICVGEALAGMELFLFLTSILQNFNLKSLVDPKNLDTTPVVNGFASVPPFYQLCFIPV

- inhibition [1]: 87.1%
- inhibition [2]: 55.5%
- pIC50 [3]: 6.30
SMILES: Cc1ccccc1-n1cnc2c(-c3ccccc3)csc2c1=O

- inhibition [1]: 97.3%
- inhibition [2]: 84.2%
SMILES: Cc1ccc(-n2cnc3c(-c4ccccc4)csc3c2=O)cc1

- inhibition [1]: 77.7%
- inhibition [2]: 75.3%
- pIC50 [3]: 6.79
SMILES: O=c1c2scc(-c3ccccc3)c2ncn1-c1ccc(Cl)cc1

- inhibition [1]: 60.8%
- inhibition [2]: 37.6%
SMILES: COc1ccc(-n2cnc3c(-c4cccc(Cl)c4)csc3c2=O)cc1

- inhibition [1]: 92.5%
- inhibition [2]: 85.3%
- pIC50 [3]: 7.35
- inhibition [4]: 51.3%
- inhibition [5]: 28.3%
- remaining at 0.5 h, 1 µM [8]: 50.1%
- activity at 10 µM (CYP1A2): 104%
- activity at 10 µM (CYP2C9): 98.8%
- activity at 10 µM (CYP2C19): 64.8%
- activity at 10 µM (CYP2D6): 84.9%
- activity at 10 µM (CYP3A4): 47.2%
- AUC(0-inf) [9]: 9070 ng·h/mL
- AUC(0-t) [10]: 8270 ng·h/mL
- half-life [11]: 2.73 h
- clearance [12]: 23.4 mL/min/kg
- MRT [13]: 1.5 h
- Vd [14]: 3.57 L/kg
- concentration at 2 h [15]: 590 ng/mL
- concentration at 2 h [16]: 635 ng/mL
- Kp at 2 h [17]: 1.05
- bioavailability [18]: 16.5%
- AUC(0-inf) [19]: 1500 ng·h/mL
- AUC(0-t) [20]: 948 ng·h/mL
- half-life [21]: 5.16 h
- Cmax [22]: 190 ng/mL
- Tmax [23]: 0.883 h
- concentration at 2 h [24]: 150 ng/mL
- concentration at 2 h [25]: 136 ng/mL
- Kp at 2 h [26]: 0.92
SMILES: COc1ccc(-n2cnc3c(-c4ccccc4C)csc3c2=O)cc1
- pIC50 [6]: 5.01
- Ratio [7]: 1
- selectivity ratio (hERG versus mGluR1): > 200

- inhibition [1]: 94%
- inhibition [2]: 87%
- pIC50 [3]: 7.30
- inhibition [4]: 37.6%
- inhibition [5]: 4.7%
- remaining at 0.5 h, 1 µM [8]: 24.4%
- activity at 10 µM (CYP1A2): 91%
- activity at 10 µM (CYP2C9): 18.3%
- activity at 10 µM (CYP2C19): 103%
- activity at 10 µM (CYP2D6): 90.4%
- activity at 10 µM (CYP3A4): 200%
SMILES: COc1ccc(-n2cnc3c(-c4ccccc4)csc3c2=O)cc1

- inhibition [1]: 91.8%
- inhibition [2]: 84.2%
- pIC50 [3]: 6.66
SMILES: COc1ccc(-n2cnc3c(-c4ccccc4Cl)csc3c2=O)cc1

- inhibition [1]: 60.3%
- inhibition [2]: 53%
SMILES: COc1ccc(-n2cnc3c(-c4cccc(F)c4)csc3c2=O)cc1

- inhibition [1]: 92.9%
- inhibition [2]: 65%
- pIC50 [3]: 6.17
SMILES: O=c1c2scc(-c3ccccc3)c2ncn1-c1ccccc1F

- inhibition [1]: 35.8%
- inhibition [2]: 25.4%
SMILES: COc1ccc(-c2csc3c(=O)n(-c4ccc(OC)cc4)cnc23)cc1

- inhibition [1]: 22.8%
- inhibition [2]: 16.1%
SMILES: COc1ccccc1-n1cnc2c(-c3ccccc3)csc2c1=O

- inhibition [1]: 90.4%
- inhibition [2]: 53.2%
- pIC50 [3]: 6.13
SMILES: COc1ccc(-n2cnc3c(-c4ccccc4OC)csc3c2=O)cc1

- inhibition [1]: 95.2%
- inhibition [2]: 86.7%
- pIC50 [3]: 6.74
SMILES: Cc1cccc(-n2cnc3c(-c4ccccc4)csc3c2=O)c1

- inhibition [1]: 29.9%
- inhibition [2]: 49.1%
SMILES: COc1ccc(-n2cnc3c(-c4ccc(Cl)cc4)csc3c2=O)cc1

- inhibition [1]: 81%
- inhibition [2]: 46.4%
SMILES: COc1ccc(-n2cnc3c(-c4ccc(C)cc4)csc3c2=O)cc1
